Experimental data as given in PMC10895701 (Nature structural & molecular biology, 2023).

Columns and labels:
[1] = system: OCT1CS; experiment: 3H-MPP+ uptake in X. laevis oocytes expressing OCT1CS; assay type: cell-based; conditions: 30 min uptake
In short: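 Xenopus laevis oocytes injected with 30 ng cRNA, expressed 2–4 days at 17°C. Uptake of 3H-MPP+ (specific radioactivity 0.06 Ci/mmol) over a concentration series, 30 min uptake. Background corrected with water-injected oocytes; radioactivity counted. Kt fitted, reported ± s.e.m.; n=3 biologically independent replicates.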

[2] = system: WT hOCT1; conditions: cited from earlier work
[3] = system: OCT1CS; experiment: 14C-metformin uptake in oocytes expressing OCT1CS; assay type: cell-based

Row | SMILES | Michaelis constant for transport (Kt) for MPP+ transport [1] | Kt for metformin, previous reports [2] | Kt for metformin [3]
1 | C[n+]1ccc(-c2ccccc2)cc1 [MPP^+, 1-methyl-4-phenylpyridinium] | ~ 50 μM | – | –
2 | CN(C)C(=N)N=C(N)N [metformin] | – | 1 to 5 mM | ~ 3 mM
